ChEMBL document CHEMBL1148362 (J Med Chem, 2004)

Experiments:
[1] = test system: Jurkat; assay: Inhibition of IL-2 production was determined in Jurkat cells after PMA/PHA activation by Enzyme immunoassay; format: functional, cell-based; conditions: Homo sapiens
How it was run: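 Human Jurkat leukemia T-cells exposed to test agents 30 min before PMA activation. Cell-free supernatants collected after 24 h and total IL-2 quantified by competitive enzyme immunoassay. Dose–response tested up to 10 μM. IC50 derived. PDTC control included in all experiments.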

[2] = test system: THP-1; assay: Inhibition of TNF-alpha production was determined in THP-1cells after LPS activation by Enzyme immunoassay; format: functional, cell-based; conditions: Homo sapiens
How it was run: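 Human monocytic THP-1 cells treated 30 min before LPS activation, then incubated 3 h. TNF-α in the output measured by competitive enzyme immunoassay and IC50 derived. Values are mean of two experiments with standard deviation. PDTC served as control.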

[3] = test system: CCRF-CEM; assay: Inhibition of cell growth in CEM leukemia T cells was determined; format: functional; conditions: Homo sapiens
[4] = test system: Nuclear factor NF-kappa-B (Homo sapiens); assay: Inhibition of DNA binding of NF-uM) PMA/PHA activated Jurkat cells; No significant inhibition

Row | IC50 [1] [µM] | IC50 [2] [µM] | GI50 [3] [µM] | inhibition [4] | SMILES
1 | 3.55 | 8.16 | 1.73 |  | Nc1nc(C2=C3C(=Nc4ccccc43)C(=O)NCC2)c(O)[nH]1
2 | 2.41 | 1.36 | 1.61 |  | NC1=NC(=O)/C(=C2\CCNC(=O)c3[nH]c(Br)cc32)N1 [HYMENIALDISINE]
3 | > 10 | > 10 | 14.3 | No effect | Cn1c2c(c3ccccc31)/C(=C1\N=C(N)NC1=O)CCNC2=O
